From PubChem BioAssay
Sampled rows, rich in hits. Any-hit rate of the full collection: about 0.63%.
IDE cell activ = IDE (human) activation, cell-based; hit rate 0.073% among 340,000; AID 493087; HEK cells, FAbeta-B cleavage, fluorescence polarization; 0% vehicle, 100% cell-free pure enzyme wells; activation, % at 5.96 µM; P14735;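 active means activation above the mean of all tested compounds plus 3 SD, set per screening campaign, cut at about 17% in these data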
IDE cell inh = cellular human IDE inhibition | hit rate 0.41% among 320,000 | HEK cells, FAbetaB cleavage, fluorescence polarization | AID 434962 | inhibition, % at 5.59 µM | P14735;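 active means percent inhibition above the average of all tested compounds plus 3 SD, set per screening campaign, cut at about 16% in these data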;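 further: IDE supplied by intact live HEK cells; FP after avidin binding of uncleaved biotin substrate so inhibition keeps polarization high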
TRPML3 ag = human mucolipin-3 channel agonism; activation, % at 3 µM; AID 1448; Q8TDD5; HEK293 TRPML3-YFP, Fluo-8 calcium fluorescence; 100% = the carbachol control signal; hit rate 0.29% among 220,000;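 active means activation above its plate's cutoff, the mean activation of the plate's test wells plus 3 SD, cut at about 12% in these data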
Target sequence (Q8TDD5 whole entry, looked up): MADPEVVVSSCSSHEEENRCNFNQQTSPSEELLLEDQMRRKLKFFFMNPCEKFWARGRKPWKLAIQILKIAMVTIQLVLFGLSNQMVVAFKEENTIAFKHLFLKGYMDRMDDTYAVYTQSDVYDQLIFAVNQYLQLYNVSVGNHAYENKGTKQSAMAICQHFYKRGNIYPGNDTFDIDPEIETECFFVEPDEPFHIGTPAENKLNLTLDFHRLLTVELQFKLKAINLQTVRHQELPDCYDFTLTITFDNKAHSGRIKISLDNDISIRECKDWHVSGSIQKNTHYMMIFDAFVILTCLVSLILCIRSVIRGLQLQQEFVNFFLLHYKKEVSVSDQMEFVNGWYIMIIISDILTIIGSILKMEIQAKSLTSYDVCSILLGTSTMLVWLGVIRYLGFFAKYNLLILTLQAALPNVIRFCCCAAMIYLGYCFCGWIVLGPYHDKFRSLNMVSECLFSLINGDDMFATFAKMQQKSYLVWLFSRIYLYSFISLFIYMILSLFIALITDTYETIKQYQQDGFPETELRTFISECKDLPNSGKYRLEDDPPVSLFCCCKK
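Test system – HEK293 line with stable expression of human TRPML3-YFP channel · Control set – carbachol 87 µM final as high control (100%), DMSO as low control (0%) · Signal – Fluo-8 calcium dye fluorescence, ex 470-495, em 515-575 nm · Incubation – 1-h 37 °C dye load, 5-s basal, 120-s post-compound reads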
TRPN1 ag = zebrafish TRPN1 (NompC) channel agonism. HEK293 zebrafish TRPN1-YFP, Fluo-8 calcium fluorescence; 100% = response to 87 µM carbachol. activation, % at 3 µM. hit rate 0.18% among 220,000;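 active means activation above its plate's cutoff, the mean activation of test wells on that plate plus 3 SD, cut at about 19% in these data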
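Material – zebrafish TRPN1-YFP in HEK293 cells · Doses – 3 µM single point · Schedule – dye 1 h 37 °C plus 30 min RT · Signal – Fluo-8 calcium fluorescence, excitation 470-495 nm, emission 515-575 nm · Read-out – % activation versus carbachol response · Control set – carbachol high, DMSO low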
A number is an active result; . = inactive; / = not tested or not shown.

SMILES	IDE cell activ	IDE cell inh	TRPML3 ag	TRPN1 ag
CCOC(=O)C1(Cc2cccc(OC)c2)CCN(Cc2cccn2-c2ccccn2)CC1	.	.	.	.
C#CCOCCOCCOCCNc1nc(N2CCN(C(=O)CCCCCCCCCCNC(=O)[C@@H](CCSC)n3cc(CCO)nn3)CC2)nc(N2CCN(C(=O)CCCCCCCCCCNC(=O)[C@H](CCCN=C(N)N)n3cc(C[C@@H](C)CC)nn3)CC2)n1	45	.	/	/
O=c1cc2oc3cc(O)c(O)cc3c(-c3ccccc3O)c-2cc1O	.	/	12	.
O=C(NN1C(=O)/C(=C/C=C/c2ccco2)SC1=S)c1ccncc1	/	.	.	.
Cn1c(=O)c(NCCc2ccccc2)c2c3c(cccc31)C(=O)c1ccccc1-2	.	.	83	126
CCCOc1ccc(C(=O)NNC(=S)NC(=O)c2ccco2)cc1	.	.	41	44
CCCc1cc(=O)[nH]c(-n2[nH]c3c(c2=O)CCCC3)n1	.	19	.	.
Cc1ccc(/C=C2\SC(=S)N(C3CCS(=O)(=O)C3)C2=O)o1 (configuration not stated)	.	.	.	.
Cc1ccc(SCC(=O)Nc2cc([N+](=O)[O-])ccc2O)cc1	.	.	19	24
Cc1ccc(S(=O)(=O)N(Cc2ccc(F)cc2)Cc2ccco2)cc1	.	.	.	.
COC(=O)NNC(=O)C12CC3CC(CC(C3)C1)C2	.	.	.	.
CCN1C[C@@H]2[C@@H]3C(=O)N(C)C(=O)[C@@H]3[C@](CC)(C(=O)OC)N2C1=NCc1ccccc1	.	/	/	/
Cc1cc(N2CCN(C)CC2)nc2ccc(NC(=S)N3CCN(c4cccc(Cl)c4)CC3)cc12	.	.	.	.
CC[C@H](C)[C@H](NC(=O)c1ccccc1)C(=O)Nc1ccc(S(=O)(=O)Nc2cc(C)nc(C)n2)cc1	.	.	.	.
C=CCNC1=C(Cl)C(=O)N(c2ccccc2Cl)C1=O	.	.	.	.
Cc1cccc(C(=O)NC(=S)NNC(=O)c2ccc(Cl)cc2)c1	.	.	44	102
CC(C)(C)c1ccc(C(=O)NC(=S)NNC(=O)c2cccs2)cc1	.	.	.	19
COc1cc(OC)cc(C(=O)NC(=S)NNC(=O)[C@H]2C[C@@H]2c2ccccc2)c1	.	.	19	34
CCN(CC)C1=CC2=CC(=C(C#N)C#N)CCC2CC1 (configuration not stated)	44	.	298	332
CCN(CC(=O)Nc1ccc(NC(C)=O)cc1)C(=O)c1cc(CN2C(=O)c3ccccc3C2=O)ccc1OC	18	.	/	/
CCOc1ccc(N(CC(=O)N2CCN(Cc3ccccc3)CC2)S(C)(=O)=O)cc1	.	.	/	/
N#C/C(=N/Nc1ccc(OC(F)(F)F)cc1)C(N)=S	.	.	15	23
CCc1ccc2cccc3c2c1N=CN3C	.	.	/	/
CCOc1ccc(/C=C2\CCCc3c2nc2ccccc2c3C(=O)O)cc1OC	48	.	/	/
O=C(NCc1ccncc1)c1cc(-c2ccc(Cl)cc2)oc1C(F)(F)F	.	.	.	.
SMILES	IDE cell activ	IDE cell inh	TRPML3 ag	TRPN1 ag
NS(=O)(=O)c1ccc(NC(=O)CSc2nc(Nc3ccccc3)nc(N3CCOCC3)n2)cc1	.	.	/	/
Cc1nnc(NC(=O)c2sc3nc(-c4cccs4)cc(C(F)(F)F)c3c2N)s1	.	19	.	.
Brc1ccc(C2=CC(c3cccs3)n3ncnc3N2)cc1 (configuration not stated)	.	88	.	.
Cc1onc(-c2ccccc2)c1C(=O)NNC(=S)NC(=O)c1ccc2c(c1)OCO2	.	.	23	23
CC(C(=O)Nc1ccc2c(c1)OCCO2)c1ccc([N+](=O)[O-])cc1 (configuration not stated)	.	.	13	20
C#CCOCCOCCOCCNc1nc(N2CCN(C(=O)CCCCCCCCCCNC(=O)[C@H](CCCCN)n3cc(C[C@@H](C)CC)nn3)CC2)nc(N2CCN(C(=O)CCCCCCCCCCNC(=O)[C@H](CCCN=C(N)N)n3cc(C[C@@H](C)CC)nn3)CC2)n1	47	.	/	/
COc1ccc(C)cc1S(=O)(=O)NC1CCCCCC1	.	.	/	/
Cc1ccc(NC(=O)CCN2CCOCC2)cc1C	.	/	/	/
CC(C)CN(C(=O)COC(=O)c1ccc(Br)cc1)c1c(N)n(Cc2ccccc2)c(=O)[nH]c1=O	22	.	/	/
CCOC(=O)CSc1nnc(CNC(=O)c2cccs2)n1-c1cc(C)ccc1C	.	.	.	.
O=C1CS/C(=N/N=C/c2ccco2)N1Cc1ccc(F)cc1	/	.	.	.
CC1CCCCN1C(=S)NC(=O)c1cc(Br)ccc1Cl (configuration not stated)	.	.	/	/
COc1ccc(S(=O)(=O)N2CC3C4C=CC(C4)C3C2)cc1 (configuration not stated)	.	.	56	.
CCOC(=O)C1C(c2ccc3c(c2)OCO3)NC(=O)NC1(O)C(F)(F)F (configuration not stated)	.	.	.	28
CN(Cc1ccc(OC(F)F)cc1)C(=O)c1cccc(S(=O)(=O)N2CCN(c3ccccc3)CC2)c1	.	/	/	/
COC(=O)c1cc(C(=O)OC)cc(-n2c(C)cc(C(=O)COC(=O)CNS(=O)(=O)c3ccc(C)cc3)c2C)c1	.	.	.	.
Cc1ccc(C)c(N/C(N)=N/c2nc(C)cc(C)n2)c1	.	.	21	36
NS(=O)(=O)c1ccc(-c2ccc(/C=C3\SC(=S)N(C4CCS(=O)(=O)C4)C3=O)o2)cc1 (configuration not stated)	.	20	.	.
N#C/C(=C\c1coc2ccc(O)cc2c1=O)C(=O)Nc1nc2ccccc2s1	.	.	64	222
FC(F)(F)c1cnc(NNC(=S)Nc2ccccc2Cl)c(Cl)c1	.	.	17	29
Nc1ccc(S(=O)(=O)c2cccc(N)c2)cc1	.	.	.	.
COc1ccc(Cn2c(SCc3ccccc3C)nc3cc(OC)c(OC)cc3c2=N)cc1	22	.	.	.
Cc1ccc(O)c(-c2cc(C(=O)Nc3ccc(S(=O)(=O)N4CC(C)OC(C)C4)cc3)[nH]n2)c1 (configuration not stated)	.	.	.	.
O=C(NCC1CC1)c1onc(CSc2ccc(F)c(F)c2)c1C(=O)NCC1CC1	65	.	/	/
